Laboratory results taken from ChEMBL document CHEMBL1139836, “Development of orally bioavailable and CNS penetrant biphenylaminocyclopropane carboxamide bradykinin B1 receptor antagonists” (J Med Chem, 2007).
Calls of active or inactive are those of the source.

Legend:
[1] = Stability in monkey hepatocytes; type: ADME, cell-based, Macaca mulatta, Hepatocyte; conditions: rhesus monkey
[2] = target: T1, B1 bradykinin receptor (Homo sapiens, UniProt P46663); experiment: Plasma concentration in hB1 knock-in-mouse at 20 mg/kg, po after 1 hr; type: ADME, organism-based; design: dose 20 mg/kg, route oral
T1 sequence (P46663 whole entry): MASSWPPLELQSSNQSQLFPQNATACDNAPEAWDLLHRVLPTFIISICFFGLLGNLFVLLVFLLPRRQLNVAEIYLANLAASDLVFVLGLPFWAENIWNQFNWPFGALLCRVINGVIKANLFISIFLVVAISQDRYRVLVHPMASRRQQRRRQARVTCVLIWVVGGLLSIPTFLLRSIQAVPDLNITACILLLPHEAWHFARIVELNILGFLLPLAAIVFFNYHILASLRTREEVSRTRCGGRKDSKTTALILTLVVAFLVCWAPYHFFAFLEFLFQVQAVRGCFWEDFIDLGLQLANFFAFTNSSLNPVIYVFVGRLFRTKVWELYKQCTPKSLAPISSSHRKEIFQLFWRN
Summary of the method: (§1)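 hB1 knock-in mice with CFA paw inflammation, dosed po at 6, 20 or 60 mg/kg in 0.5% methylcellulose with 10 mg/mL malic acid, pH 4. Plasma collected 60 min after dosing, following behavioural testing.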

[3] = tested on: Rhesus monkey; experiment: Antidepressor effect in iv dosed rhesus monkey measured as blockade of DAK-induced blood pressure response; type: functional, Macaca mulatta
Summary of the method: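 Conscious rhesus monkeys primed with LPS 20 µg/kg iv and given 2 h equilibration. Baseline depressor response to des-Arg10-kallidin 0.3 µg/kg iv measured twice. Antagonist given as rising iv bolus doses of 3, 10, 30 and 100 µg/kg, each 5 min before a DAK challenge, with the fall in mean arterial pressure recorded. Plasma sampled 2 min after each dose. Crossover against vehicle, n = 3.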

[4] = Ratio of drug level in brain against plasma in African green monkey at 2 mg/kg, iv; conditions: read-out: BPR
[5] = Stability in rat hepatocytes; type: ADME, cell-based, Hepatocyte
[6] = Clearance in rhesus monkey at 3 mg/kg, po and 1 mg/kg, iv; type: ADME, organism-based, Macaca mulatta; conditions: in vivo
Summary of the method: (§2)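 Rhesus monkeys, n = 2, dosed orally at 3 mg/kg and iv at 1 mg/kg. F%, half-life in hours, clearance in mL/min/kg.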

[7] = Half life in Sprague-Dawley rat at 10 mg/kg, po and 2 mg/kg, iv; type: ADME, organism-based; conditions: in vivo
Summary of the method: (§3)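 Sprague-Dawley rats, n = 3, dosed orally at 10 mg/kg and iv at 2 mg/kg. F% from oral versus iv exposure; half-life in hours, clearance in mL/min/kg.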

[8] = target: T1, B1 bradykinin receptor; experiment: Plasma concentration in hB1 knock-in-mouse at 60 mg/kg, po after 1 hr; type: ADME, organism-based; design: dose 60 mg/kg, route oral; summary of the method: as §1
[9] = tested on: Mus musculus; experiment: Effect on complete Freund's adjuvant-induced hypersensitivity in mouse at 20 mg/kg, po; type: functional, organism-based; design: dose 20 mg/kg
Summary of the method: (§4)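 Humanized B1 knock-in mice and wild-type mice, 8-13 weeks old. Injected intraplantar with 30 µL of 50% CFA; 24 h later tested for von Frey tactile threshold (Dixon up-down). Then dosed po at 6, 20 or 60 mg/kg or vehicle (0.5% methylcellulose with 10 mg/mL malic acid, pH 4, 10 mL/kg). Paw withdrawal threshold read at 60 min. Two-way repeated-measures ANOVA with Tukey test.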

[10] = Clearance in Sprague-Dawley rat at 10 mg/kg, po and 2 mg/kg, iv; type: ADME, organism-based; conditions: in vivo; summary of the method: as §3
[11] = Oral bioavailability in Mongrel dog at 3 mg/kg, po and 1 mg/kg, iv; type: ADME, organism-based, Canis lupus familiaris; conditions: in vivo
Summary of the method: (§5)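 Mongrel dogs, n = 2, dosed orally at 3 mg/kg and iv at 1 mg/kg. F%, half-life in hours, clearance in mL/min/kg.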

[12] = Stability in monkey liver microsomes; type: ADME, Macaca mulatta, Microsome; conditions: rhesus monkey
[13] = tested on: Mus musculus; experiment: Effect on complete Freund's adjuvant-induced hypersensitivity in mouse at 60 mg/kg, po; type: functional, organism-based; design: dose 60 mg/kg; summary of the method: as §4
[14] = Oral bioavailability in Sprague-Dawley rat at 10 mg/kg, po and 2 mg/kg, iv; type: ADME, organism-based; conditions: in vivo; summary of the method: as §3
[15] = Stability in human hepatocytes; type: ADME, cell-based, Hepatocyte
[16] = target: T1, B1 bradykinin receptor; experiment: Plasma concentration in hB1 knock-in-mouse at 6 mg/kg, po after 1 hr; type: ADME, organism-based; design: dose 6 mg/kg, route oral; summary of the method: as §1
[17] = Half life in Mongrel dog at 3 mg/kg, po and 1 mg/kg, iv; type: ADME, organism-based, Canis lupus familiaris; conditions: in vivo; summary of the method: as §5
[18] = tested on: Liver microsomes; experiment: Stability in rat liver microsomes; type: ADME, Microsome
[19] = Oral bioavailability in rhesus monkey at 3 mg/kg, po and 1 mg/kg, iv; type: ADME, organism-based, Macaca mulatta; conditions: in vivo; summary of the method: as §2
[20] = target: T2, B1 bradykinin receptor (Homo sapiens) (UniProt P46663); experiment: Reversal of complete Freund's adjuvant-induced hyperalgesia in orally dosed hB1 knock-in-mouse; type: functional, organism-based; summary of the method: as §4
T2 sequence (whole entry): T1 sequence (P46663 whole entry)

[21] = Clearance in Mongrel dog at 3 mg/kg, po and 1 mg/kg, iv; type: ADME, organism-based, Canis lupus familiaris; conditions: in vivo; summary of the method: as §5
[22] = Stability in dog liver microsomes; type: ADME, Canis lupus familiaris, Microsome
[23] = Half life in rhesus monkey at 3 mg/kg, po and 1 mg/kg, iv; type: ADME, organism-based, Macaca mulatta; conditions: in vivo; summary of the method: as §2
[24] = tested on: Liver microsomes; experiment: Stability in human liver microsomes; type: ADME, Microsome
[25] = tested on: Mus musculus; experiment: Effect on complete Freund's adjuvant-induced hypersensitivity in mouse at 6 mg/kg, po; type: functional, organism-based; design: dose 6 mg/kg; summary of the method: as §4

## COC(=O)c1c(Cl)cccc1-c1ccc([C@@H](C)NC(=O)C2(NC(=O)C(F)(F)F)CC2)c(F)c1 [MK0686]
[1]
  Stability: Stable
[2]
  concentration at 1 h: 3.5 µM
[3]
  AD90: 0.047 mg/kg
[4]
  Kp: 0.4
[5]
  Stability: Stable
[6]
  clearance: 13 mL/min/kg
[7]
  half-life: 0.4 h
[8]
  concentration at 1 h: 5 µM
[9]
  Activity: inactive
[10]
  clearance: 40 mL/min/kg
[11]
  bioavailability: 33%
[12]
  Stability: Stable
[13]
  Activity: inactive
[14]
  bioavailability: 34%
[15]
  Stability: Stable
[16]
  concentration at 1 h: 1 µM
[17]
  half-life: 1.8 h
[18]
  Stability: Stable
[19]
  bioavailability: 31%
[20]
  ED50: 9.76 mg/kg
[21]
  clearance: 9 mL/min/kg
[22]
  Stability: Stable
[23]
  half-life: 1.7 h
[24]
  Stability: Stable
[25]
  Activity: inactive
